Each block holds one compound with its values, some of them ahead of it. Calls of active or inactive are those of the source.
Assays:
[1] = system: Mus musculus; experiment: Ability to antagonise intraperitoneal administration; inactive (<10% antagonism) at 30 mgjkg is represented as I-30.; assay type: functional, organism-based
Outline: (§1)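 Nonfasted male Swiss Webster mice, 18–24 g, ten per dose level and in saline controls. Test compound given ip 30 min before tetrabenazine 32 mg/kg ip; dose expressed as free base. Motor activity and ptosis scored. Control response ≤90% corrected by Abbott's formula.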

[2] = species on record: Rattus norvegicus; experiment: Ability to inhibit the uptake of tritiated dopamine (DA) 1 uM concentration; assay type: functional
Outline: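 Rat brain synaptosomal [3H]dopamine uptake: striatal P2 fraction, test compound at 1.00 μM. Preincubated at 37 °C, then 50–300 nM [3H]DA for 3 min. Blanks on ice. Filtration and scintillation counting; percent inhibition of control uptake.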

[3] = species on record: Mus musculus; experiment: Gross behavioral effects ascertained in mice; W indicates weak stimulant or depressant activity of little significance.; assay type: functional, organism-based
Outline: (§2)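 Male Swiss Webster mice, 18–24 g, three per dose, given ip doses of 1, 3, 10, 30, 100 and 300 mg/kg. Observed for gross behavior and held for 4 days. Scored as weak (W), stimulant (S), depressant (D) or convulsant (C).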

[4] = biological target: Norepinephrine transporter (Rattus norvegicus) (UniProt Q9WTR4); experiment: Ability to inhibit the uptake of [3H]norepinephrine (NE) 0.1 uM concentration at rat brain synaptosomes; assay type: functional, subcellular
Norepinephrine transporter (Rattus norvegicus), sequence (Q9WTR4 as listed by the source): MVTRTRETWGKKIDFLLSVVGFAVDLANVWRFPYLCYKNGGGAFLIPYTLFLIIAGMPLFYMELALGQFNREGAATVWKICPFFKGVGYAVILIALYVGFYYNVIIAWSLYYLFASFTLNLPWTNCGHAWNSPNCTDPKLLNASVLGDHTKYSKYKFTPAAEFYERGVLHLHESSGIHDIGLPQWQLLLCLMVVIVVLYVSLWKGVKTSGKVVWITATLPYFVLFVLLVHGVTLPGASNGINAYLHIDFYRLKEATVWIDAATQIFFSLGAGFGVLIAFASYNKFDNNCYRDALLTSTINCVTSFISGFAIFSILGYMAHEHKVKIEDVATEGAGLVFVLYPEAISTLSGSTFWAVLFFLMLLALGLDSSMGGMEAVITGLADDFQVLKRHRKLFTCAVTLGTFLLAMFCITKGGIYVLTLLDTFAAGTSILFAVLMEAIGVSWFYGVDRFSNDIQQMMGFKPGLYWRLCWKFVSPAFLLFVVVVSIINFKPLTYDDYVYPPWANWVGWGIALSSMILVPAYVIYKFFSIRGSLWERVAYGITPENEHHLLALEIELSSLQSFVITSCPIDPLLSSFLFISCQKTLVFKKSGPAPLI
Outline: (§3)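 Male Wistar rat brain synaptosomes (P2 fraction): hypothalamus for NE, striatum for DA, cerebral cortex for 5-HT. Buffer is Tris- or HEPES-buffered salt medium with glucose, ascorbate and nialamide, pH 7.4 at 37 °C. Preincubated 10 min at 37 °C with compound. Uptake started with [3H]NE 100–300 nM, [3H]DA 50–300 nM or [3H]5-HT 100–200 nM, incubated 3 min (DA) or 6–10 min (NE, 5-HT). Blanks held on ice. Filtered, counted by scintillation.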

[5] = biological target: Sodium-dependent serotonin transporter (Rattus norvegicus) (UniProt P31652); experiment: Ability to inhibit the uptake of [3H]- serotonin(5-HT) 0.1 uM concentration at rat brain synaptosomes; assay type: functional, subcellular; outline: as §3
Sodium-dependent serotonin transporter (Rattus norvegicus), sequence (P31652 whole entry): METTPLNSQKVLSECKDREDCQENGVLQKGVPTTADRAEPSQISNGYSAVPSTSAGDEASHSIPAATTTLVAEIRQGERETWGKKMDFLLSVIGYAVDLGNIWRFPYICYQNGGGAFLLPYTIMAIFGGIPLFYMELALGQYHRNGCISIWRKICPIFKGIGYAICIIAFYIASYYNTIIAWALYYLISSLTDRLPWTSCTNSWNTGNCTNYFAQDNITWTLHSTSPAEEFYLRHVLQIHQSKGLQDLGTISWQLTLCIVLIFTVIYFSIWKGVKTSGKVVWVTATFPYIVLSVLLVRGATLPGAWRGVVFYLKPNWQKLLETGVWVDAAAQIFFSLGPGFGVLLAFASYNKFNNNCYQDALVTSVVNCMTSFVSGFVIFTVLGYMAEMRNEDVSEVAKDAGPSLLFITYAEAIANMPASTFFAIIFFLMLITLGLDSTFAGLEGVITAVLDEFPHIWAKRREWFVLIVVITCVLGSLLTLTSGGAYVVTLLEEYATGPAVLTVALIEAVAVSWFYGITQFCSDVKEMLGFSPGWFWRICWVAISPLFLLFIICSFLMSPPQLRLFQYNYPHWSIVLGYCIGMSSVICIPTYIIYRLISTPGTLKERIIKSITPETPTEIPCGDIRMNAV

[6] = system: Mus musculus; experiment: (§4) Ability to antagonise intraperitoneal dose; inactive (<10% antagonism) at 30 mgjkg is represented as I-30.; assay type: functional, organism-based; outline: as §1
[7] = biological target: Sodium-dependent serotonin transporter (Rattus norvegicus) (UniProt P31652); experiment: Inhibition of tritiated serotonin(5-HT) uptake at 0.1 uM concentration; assay type: functional; outline: as §3
[8] = system: Mus musculus; experiment: Ability to antagonise intraperitoneal 30 mg/kg dose; inactive (<10% antagonism) at 30 mgjkg is represented as I-30.; assay type: functional, organism-based; parameters: dose 30 mg/kg; outline: as §1
[9] = species on record: Mus musculus; experiment: Gross behavioral effects ascertained in mice; C indicates overt convulsant; assay type: functional, organism-based; outline: as §2
[10] = system: Mus musculus; experiment: Ability to antagonise intraperitoneal dose; inactive (<10% antagonism) at 30 mg/kg is represented as I-30.; assay type: functional, organism-based; parameters: dose 30 mg/kg; outline: as §1
[11] = biological target: Sodium-dependent dopamine transporter (Rattus norvegicus, UniProt P23977); experiment: Inhibition of the uptake of tritiated dopamine (DA) in rat synaptosomes; assay type: subcellular, Brain
Sodium-dependent dopamine transporter, sequence (P23977 whole entry): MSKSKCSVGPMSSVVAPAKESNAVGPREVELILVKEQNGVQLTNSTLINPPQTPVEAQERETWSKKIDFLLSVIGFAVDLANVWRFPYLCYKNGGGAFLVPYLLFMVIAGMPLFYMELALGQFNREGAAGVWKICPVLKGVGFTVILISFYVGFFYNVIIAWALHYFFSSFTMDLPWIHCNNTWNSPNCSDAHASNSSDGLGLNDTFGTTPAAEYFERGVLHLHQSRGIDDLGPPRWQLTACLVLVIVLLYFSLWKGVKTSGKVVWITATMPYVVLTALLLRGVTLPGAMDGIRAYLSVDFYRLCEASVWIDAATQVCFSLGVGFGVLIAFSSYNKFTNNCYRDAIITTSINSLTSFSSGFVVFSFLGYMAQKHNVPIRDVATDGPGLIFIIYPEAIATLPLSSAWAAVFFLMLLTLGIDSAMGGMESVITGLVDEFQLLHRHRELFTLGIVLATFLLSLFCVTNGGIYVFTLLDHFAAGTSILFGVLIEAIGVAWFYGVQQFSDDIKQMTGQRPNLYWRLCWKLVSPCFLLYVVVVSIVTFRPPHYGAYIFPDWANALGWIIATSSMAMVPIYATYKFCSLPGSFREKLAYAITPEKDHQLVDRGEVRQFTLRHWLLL

[12] = species on record: Rattus norvegicus; experiment: Ability to inhibit the uptake of tritiated norepinephrine (NE) at 0.1 uM concentration; assay type: functional; outline: as §3
[13] = species on record: Mus musculus; experiment: Antagonism of tetrabenazine (TBZ)-induced depression in mice measured for ptosis; assay type: functional; conditions: Mus musculus; read-out: ED50; outline: as §1
[14] = system: Rattus norvegicus; experiment: Ability to inhibit the uptake of tritiated norepinephrine (NE) 0.1 mg/kg concentration; assay type: functional
[15] = system: Rattus norvegicus; experiment: Ability to inhibit the uptake of tritiated serotonin(5-HT) 0.1 mg/kg concentration; assay type: functional
[16] = species on record: Mus musculus; experiment: Antagonism of tetrabenazine (TBZ)-induced depression measured in mice by motor activity; assay type: functional; conditions: Mus musculus; read-out: ED50; outline: as §1
[17] = species on record: Rattus norvegicus; experiment: Ability to inhibit the uptake of tritiated dopamine (DA); assay type: functional; outline: as §3
[18] = biological target: Norepinephrine transporter (Rattus norvegicus, UniProt Q9WTR4); experiment: Inhibition of uptake of tritiated norepinephrine (NE) in rat synaptosomes; assay type: subcellular, Brain
Norepinephrine transporter, sequence (Q9WTR4 whole entry): as the sequence (Q9WTR4 as listed by the source) above

[19] = system: Mus musculus; experiment: as §4; assay type: functional, organism-based; remark: listed apart in the source
Outline: (§5)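 Swiss Webster male albino mice, nonfasted, 18–24 g, 10 per dose and in saline control. Compound given ip 30 min before TBZ 32 mg/kg ip. Motor activity and ptosis scored. Response corrected by Abbott's formula when control response was 90% or less. Doses expressed as free base.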

[20] = system: Mus musculus; experiment: as §4; assay type: functional, organism-based; outline: as §5; remark: listed apart in the source
[21] = species on record: Rattus norvegicus; experiment: Ability to inhibit the uptake of tritiated serotonin (5-HT) at 0.1 uM concentration in rat synaptosomes; assay type: functional; conditions: Brain; outline: as §3
[22] = biological target: Adrenergic receptor alpha-1 (Rattus norvegicus) (UniProt P15823+P23944+P43140); experiment: Binding affinity towards alpha-1 adrenergic receptor at 1.0 uM concentration; assay type: protein assay
Outline: (§6)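 Rat brain crude synaptic membranes in 20 mM NaHEPES pH 7.5. Ligands: α1 cortex […] 0.4 nM, nonspecific with (-)-NE 100 μM, 30 min at 25 °C. […] D2 striatum [3H]spiperone 0.05 nM with (+)-butaclamol 1 μM, 45 min at 37 °C. S1 cortex [3H]5-HT 1 nM plus glutathione and MgCl2, with 5-HT 10 μM, 20 min at 37 °C. […] Samples filtered on GF/B and counted.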

[23] = biological target: Sodium-dependent dopamine transporter (Rattus norvegicus) (UniProt P23977); experiment: Inhibition of tritiated dopamine (DA) uptake at 0.1 uM concentration; assay type: functional; outline: as §3
Sodium-dependent dopamine transporter (Rattus norvegicus), sequence (P23977 whole entry): as the sequence (P23977 whole entry) above

[24] = biological target: T1, Serotonin 2 (5-HT2) receptor (Rattus norvegicus) (UniProt P30994+P08909+P14842); experiment: Binding affinity towards 5-hydroxytryptamine 2 receptor at 1.0 uM concentration; assay type: protein assay; outline: as §6
T1 sequence (P08909 whole entry, looked up): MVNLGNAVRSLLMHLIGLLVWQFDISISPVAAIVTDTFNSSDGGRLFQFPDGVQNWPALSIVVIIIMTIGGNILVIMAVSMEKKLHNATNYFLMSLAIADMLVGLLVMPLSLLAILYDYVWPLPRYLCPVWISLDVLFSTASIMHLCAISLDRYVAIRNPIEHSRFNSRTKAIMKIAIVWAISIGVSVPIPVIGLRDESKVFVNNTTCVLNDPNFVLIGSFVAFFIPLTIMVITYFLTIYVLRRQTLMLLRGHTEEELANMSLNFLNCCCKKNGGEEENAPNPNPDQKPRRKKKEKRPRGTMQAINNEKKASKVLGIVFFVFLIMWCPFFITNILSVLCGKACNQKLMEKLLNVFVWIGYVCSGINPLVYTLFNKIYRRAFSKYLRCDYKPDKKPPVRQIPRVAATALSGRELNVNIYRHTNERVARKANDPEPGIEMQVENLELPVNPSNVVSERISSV
T1 sequence (P14842 whole entry, looked up): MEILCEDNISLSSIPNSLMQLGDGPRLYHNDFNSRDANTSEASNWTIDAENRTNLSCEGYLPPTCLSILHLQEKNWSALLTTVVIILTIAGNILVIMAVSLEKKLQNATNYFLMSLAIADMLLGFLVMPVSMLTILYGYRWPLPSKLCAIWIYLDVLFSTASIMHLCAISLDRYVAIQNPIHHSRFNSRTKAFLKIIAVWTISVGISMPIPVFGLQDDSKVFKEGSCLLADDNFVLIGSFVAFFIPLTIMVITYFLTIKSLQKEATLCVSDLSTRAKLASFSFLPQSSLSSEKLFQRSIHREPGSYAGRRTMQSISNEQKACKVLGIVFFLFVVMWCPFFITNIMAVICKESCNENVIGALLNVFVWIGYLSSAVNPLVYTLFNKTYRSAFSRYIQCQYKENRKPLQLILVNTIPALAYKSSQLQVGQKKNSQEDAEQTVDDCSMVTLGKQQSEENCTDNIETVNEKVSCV
T1 sequence (P30994 whole entry, looked up): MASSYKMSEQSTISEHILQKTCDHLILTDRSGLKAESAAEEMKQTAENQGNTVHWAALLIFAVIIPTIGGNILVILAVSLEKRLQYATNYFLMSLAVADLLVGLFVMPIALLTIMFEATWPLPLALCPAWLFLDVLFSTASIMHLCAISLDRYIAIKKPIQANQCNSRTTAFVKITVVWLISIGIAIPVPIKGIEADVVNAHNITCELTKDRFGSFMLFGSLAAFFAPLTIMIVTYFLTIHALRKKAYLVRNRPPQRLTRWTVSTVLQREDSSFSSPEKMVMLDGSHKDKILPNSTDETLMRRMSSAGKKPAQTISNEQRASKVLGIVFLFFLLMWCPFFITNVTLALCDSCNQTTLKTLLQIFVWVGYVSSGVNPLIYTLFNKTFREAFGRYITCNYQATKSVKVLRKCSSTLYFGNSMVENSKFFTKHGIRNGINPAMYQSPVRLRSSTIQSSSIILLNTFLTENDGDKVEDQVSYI

[25] = biological target: D(2) dopamine receptor (Rattus norvegicus) (UniProt P61169); experiment: Binding affinity towards dopamine receptor D2 at 1.0 uM concentration; outline: as §6
D(2) dopamine receptor (Rattus norvegicus), sequence (P61169 whole entry): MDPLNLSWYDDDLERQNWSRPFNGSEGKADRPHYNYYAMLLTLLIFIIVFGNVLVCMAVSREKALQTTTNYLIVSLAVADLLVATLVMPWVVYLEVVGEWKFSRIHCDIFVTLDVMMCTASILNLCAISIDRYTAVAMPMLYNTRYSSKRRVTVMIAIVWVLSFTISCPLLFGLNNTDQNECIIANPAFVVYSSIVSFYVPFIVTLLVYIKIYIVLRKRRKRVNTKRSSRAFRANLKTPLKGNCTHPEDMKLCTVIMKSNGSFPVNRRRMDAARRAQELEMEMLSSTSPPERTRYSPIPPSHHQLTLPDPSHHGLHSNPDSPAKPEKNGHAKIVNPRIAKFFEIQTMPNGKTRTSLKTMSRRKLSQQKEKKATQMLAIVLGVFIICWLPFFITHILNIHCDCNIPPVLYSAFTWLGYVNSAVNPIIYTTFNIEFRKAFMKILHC

[26] = biological target: T1, Serotonin 2 (5-HT2) receptor (Rattus norvegicus); experiment: Binding affinity towards 5-hydroxytryptamine 2 receptor; assay type: protein assay; conditions: concentration not given here; outline: as §6
[27] = biological target: Serotonin 1 (5-HT1) receptor (Rattus norvegicus) (UniProt P28564+P30940+P19327+P28565); experiment: Binding affinity towards serotonin S1 receptor at 1.0 uM; assay type: protein assay; outline: as §6
[28] = species on record: Mus musculus; experiment: Gross behavioral effects ascertained in mice; D indicates significant depressant properties.; assay type: functional, organism-based
Outline: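 Male Swiss Webster albino mice, 18–24 g, three per dose, given ip 1, 3, 10, 30, 100 and 300 mg/kg. Gross behaviour observed and held 4 days. Estimated LD50 range from lethality count on day 4. Scored as weak stimulant/depressant, significant stimulant, significant depressant or overt convulsant.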

[29] = system: Rattus norvegicus; experiment: Ability to inhibit the uptake of tritiated serotonin(5-HT) at 0.1 mg/kg concentration; assay type: functional
[30] = system: Mus musculus; experiment: as §4; assay type: functional, organism-based; outline: as §1; remark: listed apart in the source
[31] = species on record: Rattus norvegicus; experiment: Ability to inhibit the uptake of tritiated norepinephrine (NE) 0.1 uM concentration; assay type: functional; outline: as §3
[32] = system: Mus musculus; experiment: Ability to antagonise intraperitoneal administration; weakly active (>=10% and <=30% antagonism) at 30 mg/kg is represented as >30; assay type: functional; conditions: ip; outline: as §1
[33] = species on record: Mus musculus; experiment: Gross behavioral effects ascertained in mice; assay type: functional, organism-based; outline: as §2
[34] = biological target: Sodium-dependent dopamine transporter (Rattus norvegicus) (UniProt P23977); experiment: Ability to inhibit the uptake of [3H]dopamine (DA) 0.1 uM concentration at rat brain synaptosomes; assay type: functional, subcellular; outline: as §3
[35] = biological target: D(1A) dopamine receptor (Rattus norvegicus) (UniProt P18901); experiment: Binding affinity towards Dopamine receptor D1 at 1.0 uM concentration; outline: as §6
D(1A) dopamine receptor (Rattus norvegicus), sequence (P18901 whole entry): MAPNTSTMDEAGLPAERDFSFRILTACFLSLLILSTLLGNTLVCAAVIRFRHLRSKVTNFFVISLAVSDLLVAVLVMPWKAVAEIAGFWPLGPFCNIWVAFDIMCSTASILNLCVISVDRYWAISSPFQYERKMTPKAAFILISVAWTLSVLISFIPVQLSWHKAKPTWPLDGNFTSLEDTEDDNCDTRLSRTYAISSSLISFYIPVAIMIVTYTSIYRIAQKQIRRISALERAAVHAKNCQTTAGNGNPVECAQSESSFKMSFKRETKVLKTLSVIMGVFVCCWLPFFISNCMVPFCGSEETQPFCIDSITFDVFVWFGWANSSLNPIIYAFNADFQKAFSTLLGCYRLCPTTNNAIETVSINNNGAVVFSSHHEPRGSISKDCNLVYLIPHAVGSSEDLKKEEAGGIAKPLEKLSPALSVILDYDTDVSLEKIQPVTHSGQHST

[36] = species on record: Mus musculus; experiment: Gross behavioral effects ascertained in mice; S indicates significant stimulant properties.; assay type: functional, organism-based; outline: as §2
[37] = biological target: Muscarinic acetylcholine receptor (Rattus norvegicus) (UniProt P08482+P08483+P08485+P08911+P10980); experiment: Binding affinity towards Muscarinic acetylcholine receptor at 10 uM concentration; assay type: protein assay

Compound: COc1ccc([C@@H]2CN3CCCC3c3cc(OC)c(OC)cc32)cc1OC (stereo partly drawn)
inhibition [7]: 10%
ED50 [8]: inactive
behavior [9]: Overt convulsant
ED50 [10]: inactive
Ki [11]: 0.355 µM
Inhibition [12]: 18%

Compound: Br.Cn1ccc2c1[C@H](c1ccccc1)CN1CCC[C@@H]21
ED50 [13]: > 30 mg/kg
behavior [3]: Weak
inhibition in vivo at 0.1 mg/kg [14]: 8%
inhibition in vivo at 0.1 mg/kg [15]: 6%
ED50 [16]: > 30 mg/kg

Compound: c1ccc(CCN2CCCC2c2ccccc2)cc1 (stereo not drawn)
ED50 [13]: ~10 mg/kg
behavior [3]: Weak
inhibition in vivo at 0.1 mg/kg [14]: 38%
inhibition in vivo at 0.1 mg/kg [15]: 4%
ED50 [16]: ~10 mg/kg

Compound: c1ccc([C@@H]2CN3CC[C@H]3c3ccccc32)cc1
ED50 [19]: inactive
ED50 [20]: inactive
Ki [18]: 0.866 µM
Ki [11]: 1.62 µM

Compound: C[C@@]12CCCN1CCc1ccccc12
Inhibition [2]: 15%
behavior [3]: Weak
inhibition [4]: 6%
inhibition [5]: 2%
ED50 [19]: inactive
ED50 [20]: inactive

Compound: c1ccc([C@@H]2CN3CCC[C@H]3c3[nH]c4ccccc4c32)cc1
inhibition in vivo at 0.1 mg/kg [14]: 7%
ED50 [10]: inactive
ED50 [20]: inactive
inhibition in vivo at 0.1 mg/kg [15]: -21%
behavior [28]: Significant depressant

Compound: c1ccc([C@@H]2CN3CCC[C@H]3Cc3ccccc32)cc1
inhibition in vivo at 0.1 mg/kg [29]: 6%

Compound: Br.CS(=O)(=O)c1ccc([C@@H]2CN3CCC[C@@H]3c3ccccc32)cc1
ED50 [10]: inactive
ED50 at 30 mg/kg [32]: > 30 mg/kg
behavior [33]: inactive

Compound: Br.c1ccc([C@H]2CN3CCC[C@H]3Cc3ccccc32)cc1
ED50 [16]: > 3 mg/kg
inhibition in vivo at 0.1 mg/kg [29]: 9%

Further lines, with some results ahead:

inhibition [4]: 0%
inhibition [5]: 0%
Compound: c1ccc2c(c1)[C@H](C1CCCCC1)CN1CCC[C@@H]21
ED50 [1]: inactive
Inhibition [2]: 31%
behavior [3]: Weak
ED50 [6]: inactive

Ki [17]: 0.0364 µM
inhibition [5]: 15%
Ki [18]: 0.0105 µM
Compound: C[C@@]12CCCCN1C[C@H](c1ccccc1)c1ccccc12
behavior [3]: Weak
ED50 [6]: inactive
ED50 [10]: inactive

Ki [17]: ~0.1 µM
Compound: c1ccc([C@@H]2CN3CCC[C@H]3c3ccccc32)cc1 [listing 1 of 2 here]

inhibition [4]: 21%
inhibition [5]: -10%
Compound: c1ccc([C@@H]2CN3CCC[C@H]3c3ccccc32)cc1 [listing 2 of 2 here]
inhibition [21]: 1%
behavior [9]: Overt convulsant
behavior [3]: Weak
ED50 [6]: inactive
ED50 [10]: inactive

inhibition [7]: 12%
inhibition [22]: 90%
inhibition [23]: 0%
inhibition [24]: 88%
Compound: Br.COc1cc([C@@H]2CN3CCC[C@H]3c3ccccc32)cc(OC)c1OC
ED50 [8]: inactive
behavior [3]: Partial stimulant
ED50 [10]: inactive
Inhibition [12]: 9%

inhibition [25]: 9%
inhibition [26]: 45%
inhibition [27]: 58%
Compound: FC(F)(F)c1cccc([C@@H]2CN3CCC[C@@H]3c3ccccc32)c1 (stereo in doubt; (-)-37b)

inhibition [22]: 48%
inhibition [26]: 44%
Compound: FC(F)(F)c1cccc([C@@H]2CN3CCC[C@@H]3c3ccccc32)c1 (stereo in doubt; (+)-37b)
behavior [3]: Partial stimulant

inhibition [5]: 4%
Ki [31]: 0.002 µM
Ki [11]: > 1 µM
Compound: C[C@@]12CCCCN1C[C@@H](c1ccccc1)c1ccccc12
ED50 [30]: inactive
behavior [9]: Overt convulsant
ED50 [6]: inactive

inhibition [5]: 22%
inhibition [34]: 4%
Ki [31]: ~0.1 µM
Compound: FC(F)(F)c1cccc([C@@H]2CN3CCC[C@H]3c3cccc(Cl)c32)c1

inhibition [35]: 35%
inhibition [37]: 0%
Compound: c1ccc([C@@H]2CN3CCC[C@@H]3c3ccccc32)cc1 (stereo in doubt; 7b)
behavior [36]: Stimulant
